We go through 11 molecules from ChEMBL document CHEMBL2177087, “Bivalent ligands targeting multiple pathological factors involved in Alzheimer's disease” (ACS Med Chem Lett, 2012).

The source made the active and inactive calls. The calls are words filed in the database; no cut-off is given here.

Series [1] deals with MC65. The series is described as follows: Neuroprotective activity in tetracycline-removed human MC65 cells assessed as protection against amyloid beta aggregate-induced cytotoxicity at 0.3 uM after 72 hrs by MTT assay. The series is classed as functional, cell-based. The method, boiled down: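 Single-concentration screen: MC65 cells given 0.3 μM compound under +TC or −TC conditions for 72 h, viability read by MTT. Reported as mean percentage viability (n = 3) relative to parallel +TC cultures at 100%; error bars SEM.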
(Tetrazolium assays rely on reduction of a dye to a coloured formazan, in cell work by metabolically active cells.)

The nature of series [2]: Neuroprotective activity in tetracycline-removed human MC65 cells assessed as protection against amyloid beta aggregate-induced cytotoxicity after 72 hrs by MTT assay. Particulars: MC65, 72 h. It counts as functional, cell-based. In short, it runs like this: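 MC65 cells kept in +TC or −TC medium with compound across a concentration series for 72 h; viability by MTT. Mean percentage viability (n = 3), parallel +TC cultures as 100%, SEM error bars; EC50 taken from dose–response.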

Series [3] in a line: Binding affinity to Zn2+ assessed as formation of metal complexes at 50 uM after 10 mins by UV-vis spectrum analysis. It counts as physicochemical. In short, it runs like this:
(§1)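 50 μM compound incubated with 60 μM CuSO4, FeCl2 or ZnCl2 at room temperature for 10 min. UV−vis spectrum recorded from 300 to 550 nm; complexation judged from spectral change versus metal-free spectrum.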

Series [4] in a line: Binding affinity to Cu2+ assessed as formation of metal complexes at 50 uM after 10 mins by UV-vis spectrum analysis. The series is classed as physicochemical. The method, boiled down: as §1
Series [5] in a line: Binding affinity to Fe2+ assessed as formation of metal complexes at 50 uM after 10 mins by UV-vis spectrum analysis. It counts as physicochemical. The method, boiled down: as §1
Series [6] has as its system MC65. The series is described as follows: Effect on C99 expression in tetracycline-removed human MC65 cells at 0.3 to 1 uM after 30 hrs by Western blot analysis. The series is classed as functional, cell-based.
Series [7] deals with MC65. In words: Inhibition of amyloid beta oligomer production in tetracycline-removed human MC65 cells after 30 hrs by Western blot analysis. It counts as functional, cell-based. In short, it runs like this: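 Compounds added immediately after tetracycline removal, MC65 cells cultured 30 h. Lysates Western blotted with 6E10 antibody; three oligomer bands quantified by densitometry, normalized to α-tubulin, and expressed relative to −TC control set at 100%. Image from one of two independent experiments.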

Series [8] has as its system MC65. In words: Antioxidant activity in tetracycline-removed human MC65 cells assessed as suppression of oxidative stress at 0.1 to 3 uM after 48 hrs by DCFH-DA assay. The series is classed as functional, cell-based. The method, boiled down: (§2)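 MC65 human neuroblastoma cells dosed under +TC or −TC (TC withdrawn) for 48 h, then loaded with 25 μM DCFH-DA. Cellular fluorescence measured by flow cytometry. Expressed as mean percentage of fluorescence intensity (n = 3), parallel +TC cultures set at 100%; error bars SEM.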

A short description of series [9]: Antioxidant activity in tetracycline-removed human MC65 cells assessed as suppression of oxidative stress at 0.1 uM after 48 hrs by DCFH-DA assay. The series is classed as functional. In short, it runs like this:
as §2

The subject of series [10] is MC65. In words: Antioxidant activity in tetracycline-removed human MC65 cells assessed as suppression of oxidative stress after 48 hrs by DCFH-DA assay. The series is classed as functional, cell-based. In short, it runs like this:
as §2

Regarding `COc1cc(/C=C/C(=O)/C=C(O)/C=C/c2ccc(OCc3cn(CCCCCCNC(=O)COCC(=O)NCCCCN[C@H]4CC[C@@]5(C)C(=CC[C@H]6[C@@H]7CC[C@H]([C@H](C)CCCC(C)C)[C@@]7(C)CC[C@@H]65)C4)nn3)c(OC)c2)ccc1O`, the result in series [1] was Active.

In the case of `COc1cc(/C=C/C(=O)/C(Cc2cn(CCCCCCNC(=O)CCNC(=O)CCNC(=O)CO[C@H]3CC[C@@]4(C)C(=CC[C@H]5[C@@H]6CC[C@H]([C@H](C)CCCC(C)C)[C@@]6(C)CC[C@@H]54)C3)nn2)=C(O)/C=C/c2ccc(O)c(OC)c2)ccc1O`, the EC50 (usually the concentration needed to bring the measured effect to its halfway point) in series [2] is 3000 nM. Besides, the Activity entry in series [3] is reported as “Not Active”; in series [4] it was “Active”; in [5] it was “Active”.

As for `COc1cc(/C=C/C(=O)/C(Cc2cn(CCCCNC(=O)COCC(=O)NCCCCN[C@H]3CC[C@@]4(C)C(=CC[C@H]5[C@@H]6CC[C@H]([C@H](C)CCCC(C)C)[C@@]6(C)CC[C@@H]54)C3)nn2)=C(O)/C=C/c2ccc(O)c(OC)c2)ccc1O`, the result in series [1] and in series [8] was Active. In addition, the EC50 in series [2] stood at 160 nM. Further, in [6], the outcome was inactive. In addition, the inhibition result in [7] is “Dose-dependent effect”.

In the case of `COc1cc(/C=C/C(=O)/C(Cc2cn(CCNC(=O)COCC(=O)NCCCCN[C@H]3CC[C@@]4(C)C(=CC[C@H]5[C@@H]6CC[C@H]([C@H](C)CCCC(C)C)[C@@]6(C)CC[C@@H]54)C3)nn2)=C(O)/C=C/c2ccc(O)c(OC)c2)ccc1O`, the outcome in series [1] was Active. The EC50 in series [2] came out at 83 nM. The Activity result was “Active” in [3]; 35% in series [9]; “Active” in series [4]; “Dose-dependent effect” in series [10]; “Active” in series [5]. The result in series [6] was inactive. Besides, the inhibition result in series [7] is “Dose-dependent effect”.

For `COc1cc(/C=C/C(=O)/C=C(O)/C=C/c2ccc(OCc3cn(CCCCNC(=O)COCC(=O)NCCCCN[C@H]4CC[C@@]5(C)C(=CC[C@H]6[C@@H]7CC[C@H]([C@H](C)CCCC(C)C)[C@@]7(C)CC[C@@H]65)C4)nn3)c(OC)c2)ccc1O`, the outcome in [1] was Active.

Consider `COc1cc(/C=C/C(=O)/C=C(O)/C=C/c2ccc(OCc3cn(CCCC(=O)NCCCCN[C@H]4CC[C@@]5(C)C(=CC[C@H]6[C@@H]7CC[C@H]([C@H](C)CCCC(C)C)[C@@]7(C)CC[C@@H]65)C4)nn3)c(OC)c2)ccc1O`, for which the result in [1] was Active.

On to `COc1cc(/C=C/C(=O)/C=C(O)/C=C/c2ccc(OCc3cn(CCCCCCNC(=O)COCC(=O)NCCCCCCN[C@H]4CC[C@@]5(C)C(=CC[C@H]6[C@@H]7CC[C@H]([C@H](C)CCCC(C)C)[C@@]7(C)CC[C@@H]65)C4)nn3)c(OC)c2)ccc1O`, for which the outcome in [1] was Active.

With `COc1cc(/C=C/C(=O)/C(Cc2cn(CCCCCCNC(=O)COCC(=O)NCCCCN[C@H]3CC[C@@]4(C)C(=CC[C@H]5[C@@H]6CC[C@H]([C@H](C)CCCC(C)C)[C@@]6(C)CC[C@@H]54)C3)nn2)=C(O)/C=C/c2ccc(O)c(OC)c2)ccc1O`, the result in series [1] and in series [8] was Active. Moreover, the EC50 in [2] amounted to 300 nM. In series [6], the outcome was inactive. Also, in series [7], the inhibition entry was “Dose-dependent effect”.

On to `COc1cc(/C=C/C(=O)/C=C(O)/C=C/c2ccc(OCc3cn(CCNC(=O)COCC(=O)NCCCCN[C@H]4CC[C@@]5(C)C(=CC[C@H]6[C@@H]7CC[C@H]([C@H](C)CCCC(C)C)[C@@]7(C)CC[C@@H]65)C4)nn3)c(OC)c2)ccc1O`, for which the outcome in series [1] was Active.

Regarding `COc1cc(/C=C/C(=O)/C(Cc2cn(CCCCCCNC(=O)COCC(=O)NCCCCCCN[C@H]3CC[C@@]4(C)C(=CC[C@H]5[C@@H]6CC[C@H]([C@H](C)CCCC(C)C)[C@@]6(C)CC[C@@H]54)C3)nn2)=C(O)/C=C/c2ccc(O)c(OC)c2)ccc1O`, the result in series [1] was Active.

Regarding `COc1cc(/C=C/C(=O)/C(Cc2cn(CCCC(=O)NCCCCN[C@H]3CC[C@@]4(C)C(=CC[C@H]5[C@@H]6CC[C@H]([C@H](C)CCCC(C)C)[C@@]6(C)CC[C@@H]54)C3)nn2)=C(O)/C=C/c2ccc(O)c(OC)c2)ccc1O`, the outcome in [1] was Active.
